Data from ChEMBL document CHEMBL4052819 (2017).
In brackets after ≈: the same amount, converted by molar mass. Activity calls are given as the source filed them. The calls are words filed in the database; no cut-off is given here. Non-standard residues stand in square brackets, D forms with d. Residues, ends and D or L forms follow the SMILES beside them. Cha = N[C@@H](CC1CCCCC1)C(=O)O; Dab = NCC[C@H](N)C(=O)O

How the values were obtained:
Staphylococcus aureus [1] = assay: Antibacterial activity against Staphylococcus aureus ATCC 29213 after 18 to 20 hrs by broth microdilution method; format: functional
Outline: (§1)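 Broth microdilution in tryptic soy broth: 2-fold dilutions mixed 1:1 with ~1.5 × 10^5 CFU/mL inoculum, final 0.5–32 μg/mL; 37 °C, 18–20 h. MIC taken as lowest concentration giving no visible growth. At least three independent experiments, one replicate each.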

Enterobacter cloacae [2] = assay: Antibacterial activity against carbapenem-resistant Enterobacter cloacae clinical isolate expressing beta-lactamase NDM after 18 to 20 hrs by broth microdilution method; format: functional
Outline: (§2)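 Broth microdilution in tryptic soy broth: 2-fold dilutions mixed 1:1 with ~1.5 × 10^5 CFU/mL bacterial suspension in TSB, final 0.5–32 μg/mL, 37 °C for 18–20 h. MIC = lowest concentration with no visible growth. At least three independent experiments, one replicate each.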

Staphylococcus aureus [3] = assay: Antibacterial activity against Staphylococcus aureus ATCC 29213 after 18 to 20 hrs in presence of 95% serum by broth microdilution method; format: functional
Outline: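 Same microdilution with human serum as medium: compound 2-fold diluted in 100% serum, mixed 1:1 with 90% serum holding ~1.5 × 10^5 CFU/mL, giving 95% serum and final 0.5–64 μg/mL. MIC read as no visible growth after incubation as for the broth test.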

Pseudomonas aeruginosa [4] = assay: Bactericidal activity against Pseudomonas aeruginosa ATCC 27853 at 32 ug/ml after 2 hrs by time-kill assay relative to control; format: functional
Outline: (§3)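 Time-kill at 8, 16 and 32 μg/mL; survivors counted on tryptic soy agar at 0, 2, 4, 6 and 24 h. Three independent experiments, one replicate each.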

Acinetobacter baumannii = assay: Bactericidal activity against Acinetobacter baumannii ATCC 19606; format: functional; settings: ATCC 19606 = CIP 70.34 = JCM 6841, read-out: MBC99.9
Outline: (§4)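 MBC from MIC plates at end point: 50 μL from each well with no visible growth plated on tryptic soy agar and counted. MBC taken as lowest concentration giving ≥99.9% fall in viable count relative to initial inoculum. Three independent experiments, one replicate each.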

Pseudomonas aeruginosa [5] = assay: Bactericidal activity against Pseudomonas aeruginosa ATCC 27853 at 16 ug/ml after 60 mins in presence of LPS; format: functional
Outline: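 P. aeruginosa at ~10^6 CFU/mL in TSB with E. coli O111:B4 LPS (final 10, 25, 50 or 100 μg/mL), then compound at final 16 μg/mL. Incubated 37 °C, 200 rpm, 60 min; survivors counted on TSA. Three independent experiments, one replicate each.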

Klebsiella pneumoniae [6] = assay: Antibacterial activity against polymyxin-resistant Klebsiella pneumoniae AR 0109 after 18 to 20 hrs by broth microdilution method
Escherichia coli [7] = assay: Antibacterial activity against Escherichia coli ATCC 25922 in presence of 100% serum after 6 hrs by broth microdilution method; format: functional; settings: ATCC 25922, 6 h
Outline: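 Serum stability: compound added to 100% human serum at final 64 μg/mL, held at 37 °C, sampled at 0, 6, 12 and 24 h. […] Residual activity compared with untreated control.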

Staphylococcus aureus [8] = assay: Antibiofilm activity against methicillin-resistant Staphylococcus aureus LAC established catheter-associated biofilm model at 5 times MIC after 72 hrs relative to control; format: functional
Klebsiella pneumoniae [9] = assay: Antibacterial activity against carbapenem-resistant Klebsiella pneumoniae clinical isolate expressing beta-lactamase NDM, OXA-181 after 18 to 20 hrs by broth microdilution method; format: functional; outline: as §2
Klebsiella pneumoniae [10] = assay: Bactericidal activity against Klebsiella pneumoniae ATCC 13883; format: functional; settings: read-out: MBC99.9; outline: as §4
Escherichia coli [11] = assay: Antibacterial activity against carbapenem-resistant Escherichia coli clinical isolate expressing beta-lactamase NDM after 18 to 20 hrs by broth microdilution method; format: functional; outline: as §2
Staphylococcus aureus [12] = assay: Bactericidal activity against methicillin-resistant Staphylococcus aureus ATCC 43300; format: functional; settings: read-out: MBC99.9
Outline: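 MBC taken at the end of the MIC test: 50 μL from each well without visible growth plated on tryptic soy agar. MBC = lowest concentration giving ≥99.9% reduction in viable cells relative to the initial inoculum. Three independent experiments, one replicate each.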

Pseudomonas aeruginosa [13] = assay: Bactericidal activity against Pseudomonas aeruginosa ATCC 27853; format: functional; settings: read-out: MBC99.9; outline: as §4
Staphylococcus aureus [14] = assay: Induction of cytoplasmic membrane damage in Staphylococcus aureus ATCC 29213 assessed as intracellular potassium ion release at 32 to 64 ug/ml by PBFI probe-based fluorescence assay; format: functional, cell-based
Outline: (§5)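 Mid-log cells washed and suspended in 5 mM HEPES pH 7.2 + 5 mM glucose. PBFI K+ probe added at final 2 μM, then compound at final 8–64 μg/mL; fluorescence read at ex 346/em 505 nm. Three independent experiments; change in fluorescence analysed by ANOVA with Tukey HSD.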

Staphylococcus aureus [15] = assay: Bactericidal activity against Staphylococcus aureus ATCC 29213 at 8 ug/ml after 24 hrs by time-kill assay; format: functional; outline: as §3
Escherichia coli [16] = assay: Antibacterial activity against Escherichia coli ATCC 25922 after 18 to 20 hrs by broth microdilution method; format: functional; outline: as §1
Escherichia coli [17] = assay: Antibacterial activity against polymyxin-resistant Escherichia coli AR 0494 expressing mcr1 after 18 to 20 hrs by broth microdilution method; format: functional; outline: as §2
Staphylococcus aureus [18] = assay: Bactericidal activity against Staphylococcus aureus ATCC 29213 at 16 ug/ml after 4 hrs by time-kill assay relative to control; format: functional; outline: as §3
Pseudomonas aeruginosa [19] = assay: Induction of cytoplasmic membrane damage in Pseudomonas aeruginosa ATCC 27853 assessed as intracellular potassium ion release at 32 to 64 ug/ml by PBFI probe-based fluorescence assay; format: functional, cell-based; outline: as §5
Klebsiella pneumoniae [20] = assay: Antibacterial activity against carbapenem-resistant Klebsiella pneumoniae clinical isolate expressing beta-lactamase KPC after 18 to 20 hrs by broth microdilution method; format: functional; outline: as §2
Staphylococcus aureus [21] = assay: Antibacterial activity against methicillin-resistant Staphylococcus aureus LAC; format: functional
Pseudomonas aeruginosa [22] = assay: Antibacterial activity against Pseudomonas aeruginosa ATCC 27853 after 18 to 20 hrs by broth microdilution method; format: functional; outline: as §1
Staphylococcus aureus [23] = assay: Bactericidal activity against Staphylococcus aureus ATCC 29213; format: functional; settings: read-out: MBC99.9; outline: as §4
Escherichia coli [24] = assay: Antibacterial activity against polymyxin-resistant Escherichia coli UAMS-ECPR1 after 18 to 20 hrs by broth microdilution method; format: functional; outline: as §2
Enterobacter cloacae [25] = assay: Antibacterial activity against carbapenem-resistant Enterobacter cloacae clinical isolate expressing beta-lactamase KPC-3, TEM1 after 18 to 20 hrs by broth microdilution method; format: functional; outline: as §2
Staphylococcus aureus [26] = assay: Bactericidal activity against Staphylococcus aureus ATCC 29213 at 32 ug/ml after 60 mins in presence of LTA; format: functional
Outline: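 S. aureus at ~10^6 CFU/mL mixed with S. aureus LTA (final 10, 25, 50 or 100 μg/mL), then compound at final 32 μg/mL. Incubated 37 °C, 200 rpm, 60 min; survivors counted on TSA. Four independent experiments, one replicate each.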

Escherichia coli [27] = assay: Antibacterial activity against polymyxin-resistant Escherichia coli UAMS-ECPR2 after 18 to 20 hrs by broth microdilution method; format: functional; outline: as §2
Enterococcus faecium [28] = assay: Bactericidal activity against Enterococcus faecium ATCC 19434; format: functional; settings: read-out: MBC99.9; outline: as §4
Enterococcus faecium [29] = assay: Antibacterial activity against Enterococcus faecium ATCC 19434 after 18 to 20 hrs by broth microdilution method; format: functional; outline: as §1
Pseudomonas aeruginosa [30] = assay: Bactericidal activity against Pseudomonas aeruginosa ATCC 27853 at 16 ug/ml after 2 hrs by time-kill assay relative to control; format: functional; outline: as §3
Escherichia coli [31] = assay: Bactericidal activity against Escherichia coli ATCC 25922; format: functional; settings: read-out: MBC99.9; outline: as §4

With CC(C)C[C@H](NC(=O)[C@@H](Cc1ccccc1)NC(=O)[C@H](CCN)NC(=O)[C@H](Cc1ccccc1)NC(=O)[C@H](CCN)NC(=O)[C@@H](N)CC1CCCCC1)C(=O)N[C@@H](CCN)C(=O)N[C@H](CC(C)C)C(=O)N[C@@H](Cc1ccccc1)C(=O)N[C@@H](CO)C(N)=O (H-[Cha][Dab]F[Dab][dF]L[Dab][dL]FS-NH2) the MIC (Staphylococcus aureus [1]) was 2 to 4 µg/mL (≈ 1.63 to 3.26 µM), the MIC (Enterobacter cloacae [2]) was 0.5 µg/mL (≈ 0.408 µM) and the MIC (Staphylococcus aureus [3]) was 32 µg/mL. For the same molecule, the Activity (Pseudomonas aeruginosa [4]) was 5.1 deltalog10CFU/ml, the MBC (Acinetobacter baumannii) was 4 to 8 µg/mL (≈ 3.26 to 6.53 µM) and the Activity (Pseudomonas aeruginosa [5]) was “inactive”. It also gave an MIC (Klebsiella pneumoniae [6]) of 4 to 8 µg/mL (≈ 3.26 to 6.53 µM), an MIC (Escherichia coli [7]) of 4 to 8 µg/mL and an Activity (Staphylococcus aureus [8]) of 3 deltalog10CFU/ml. The MIC (Klebsiella pneumoniae [9]) was 0.5 to 2 µg/mL (≈ 0.408 to 1.63 µM), the MBC (Klebsiella pneumoniae [10]) was 4 µg/mL (≈ 3.26 µM) and the MIC (Escherichia coli [11]) was 0.5 µg/mL (≈ 0.408 µM). For the same molecule, the MBC (Staphylococcus aureus [12]) was 8 µg/mL (≈ 6.53 µM), the MBC (Pseudomonas aeruginosa [13]) was 2 to 4 µg/mL (≈ 1.63 to 3.26 µM) and the Activity (Staphylococcus aureus [14]) was “Active”. For the same molecule, the Activity (Staphylococcus aureus [15]) was “inactive”, the MIC (Escherichia coli [16]) was 0.5 to 1 µg/mL (≈ 0.408 to 0.816 µM) and the MIC (Escherichia coli [17]) was 0.5 µg/mL (≈ 0.408 µM). For the same molecule, the Activity (Staphylococcus aureus [18]) was 3.1 deltalog10CFU/ml, the Activity (Pseudomonas aeruginosa [19]) was “Active” and the MIC (Klebsiella pneumoniae [20]) was 1 to 2 µg/mL (≈ 0.816 to 1.63 µM). For the same molecule, the MIC (Staphylococcus aureus [21]) was 8 µg/mL (≈ 6.53 µM), the MIC (Pseudomonas aeruginosa [22]) was 0.5 to 1 µg/mL (≈ 0.408 to 0.816 µM) and the MBC (Staphylococcus aureus [23]) was 8 µg/mL (≈ 6.53 µM). For the same molecule, the MIC (Escherichia coli [24]) was under 0.5 µg/mL, the MIC (Enterobacter cloacae [25]) was 0.5 µg/mL (≈ 0.408 µM) and the Activity (Staphylococcus aureus [26]) was “inactive”. It also gave an MIC (Escherichia coli [27]) of under 0.5 µg/mL, an MBC (Enterococcus faecium [28]) of 16 µg/mL (≈ 13.1 µM) and an MIC (Enterococcus faecium [29]) of 8 µg/mL (≈ 6.53 µM). It also gave an Activity (Pseudomonas aeruginosa [30]) of 3.7 deltalog10CFU/ml and an MBC (Escherichia coli [31]) of 8 to 16 µg/mL (≈ 6.53 to 13.1 µM).
